According to ChEMBL document CHEMBL3045217, “Factors affecting the synergy of thiabendazole, sodium bicarbonate, and heat to control postharvest green mold of citrus fruit” (J Agric Food Chem, 2008):

Tested on: Fruit
Test: Drug residues in Citrus sinensis cvs. Valencia late (Valencia oranges) at 600 mg/L treated for 1 min at 20 degC postharvest measured after 20 days of storage at 17 degC by GC analysis
Assay type: ADME
Procedure, shortened: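 'Valencia' oranges were dipped 1 min in TBZ at 600 mg/L (20 °C, ±0.5, 1 or 2% wt/vol SBC), 400 mg/L (40 °C, ±SBC) or 200 mg/L (50 °C, alone), then air-dried. They were sampled at 0, 10 and 20 days at 17 °C. Peel of five fruit was frozen, and 5 g of homogenate was extracted with ethyl acetate/hexane (1/1) plus NaCl. The extract was dried under N2, taken up in acetone and analysed by GC. Results are mg/kg on a whole-fruit basis.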

c1ccc2[nH]c(-c3cscn3)nc2c1 [THIABENDAZOLE]
Drug uptake: 1.54 mg/kg
